# Screening data: PubChem BioAssay, several laboratories
# EBNA-1 inh – blocks EBNA-1 binding to DNA; EBNA-1 DNA binding, fluorescence polarization; inhibition, % at 14.8 µM; actives 0.34% (n = 300,000); AID 1950; in the data active = inhibition above about 28%
# FGF22 binding – binders of recombinant human FGF22 by thermal shift; Q9HCT0; SYPRO orange fluorescence; percent of sucrose octasulfate shift, DMSO zero; activity (Tm shift, normalised), % at 9.99 µM; actives 1.5% (n = 340,000); AID 651658;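 active = mean Tm shift, scaled 0 neutral to 100 positive control, at about 1.3% or above, every replicate too, limit read from the data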
# Target sequence (Q9HCT0 whole entry, looked up): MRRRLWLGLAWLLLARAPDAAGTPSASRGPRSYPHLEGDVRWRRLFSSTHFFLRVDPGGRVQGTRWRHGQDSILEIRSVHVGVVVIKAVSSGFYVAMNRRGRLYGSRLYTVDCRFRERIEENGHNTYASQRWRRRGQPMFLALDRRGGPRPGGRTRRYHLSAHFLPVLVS
# ZTA DNA inh – blocks Epstein-Barr virus ZTA, an EBNA-1 counter-screen; actives 0.15% (n = 320,000); ZTA-DNA binding, fluorescence polarization; inhibition, % at 11 µM; P03206; in the data active = inhibition above about 33%
# Target sequence (P03206 whole entry, looked up): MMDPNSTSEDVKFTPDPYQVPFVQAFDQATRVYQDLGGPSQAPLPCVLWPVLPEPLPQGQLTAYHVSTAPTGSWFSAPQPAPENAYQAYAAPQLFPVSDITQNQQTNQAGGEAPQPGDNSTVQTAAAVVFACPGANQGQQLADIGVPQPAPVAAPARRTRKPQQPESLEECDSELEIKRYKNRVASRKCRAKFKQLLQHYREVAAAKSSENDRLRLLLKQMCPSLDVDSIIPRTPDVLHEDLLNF
# DNA FID counter – counter-screen for HCV NS3 helicase inhibitors: DNA intercalator displacement | DNA fluorescent intercalator displacement, fluorescence | inhibition, % at 7.9 µM | actives 0.17% (n = 290,000) | AID 1845; in the data active = inhibition above about 37%;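 also: higher means more ethidium bromide displaced from hairpin DNA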
# HCV NS3 hel inh – blocks Hepatitis C virus NS3 helicase unwinding; NS3 helicase DNA unwinding, Cy5 molecular beacon fluorescence; inhibition, % at 10.9 µM; actives 0.56% (n = 290,000);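 active = inhibition above the mean of all tested compounds plus 3 SD, set per campaign, cut at about 35% in these data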
#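 Control set: DMSO versus 110 µM thioflavine S; Material: NS3 helicase fragment of HCV; Measured by: Cy5 fluorescence at 0 and 60 min, beacon hairpin quenching; Read-out basis: percent inhibition from t60/t0 fluorescence ratio; Times: reaction time 60 min, 25 °C; Repeats: single replicate; Compound dosing: single dose, 10.9 µM nominal final, DMSO 0.8% final.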
# GRIN3A LBD mod – modulators (binders) of human NR3A ligand-binding domain. NR3A LBD differential scanning fluorimetry, Tm shift; 0% = protein alone, 100% = glycine-bound protein. AID 1259313. actives 2.5% (n = 340,000). Tm shift relative to glycine control, % at 25 µM;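 active = melting temperature shift of at least 10% of the positive control shift, at one fixed dose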
# A number is an active result; 0 = inactive; - = no result given. This is a sample that favours compounds with a hit; in the whole collection about 3.6% have one here.
SMILES,EBNA-1 inh,FGF22 binding,ZTA DNA inh,DNA FID counter,HCV NS3 hel inh,GRIN3A LBD mod
COc1cccc(S(=O)(=O)N(C)C[C@@H]2Oc3ncc(-c4cccc(C(=O)N(C)C)c4)cc3C(=O)N([C@@H](C)CO)C[C@@H]2C)c1,-,0,-,-,-,-
Oc1ccccc1C=NNc1nc2ccccc2s1,-,0,-,-,-,31
C[C@@H]1CCCCO[C@@H](CN(C)C(=O)NC2CCCCC2)[C@@H](C)CN([C@@H](C)CO)C(=O)c2cc(NC(=O)c3ccccc3)ccc2O1,-,0,-,-,-,-
C/C(=N/Nc1ccc([N+](=O)[O-])cc1)c1c[nH]c2ccccc12,-,0,-,0,0,29.2
CCCN(C)C[C@H]1OCCCC[C@H](C)Oc2ccc(NS(=O)(=O)c3ccc(F)cc3)cc2C(=O)N([C@H](C)CO)C[C@H]1C,-,0,-,-,-,-
COc1cccc(C=NNc2nc3ccccc3s2)c1OC,-,0,-,-,-,0
CCOc1cc(/C=N/NC(=O)c2cc(C3CC3)[nH]n2)ccc1O,0,0,0,0,0,26
Cc1cccc(-n2nnnc2SCC(=O)c2cc(C)n(CC3CCCO3)c2C)c1 (stereo unspecified),0,-,0,0,0,0
NC(=S)NN=C1c2cc(OCCN3CCOCC3)ccc2-c2ccc(OCCN3CCOCC3)cc21,0,0,0,54,0,0
O=C(O)c1ccccc1C(=O)Nc1ccc(S(=O)(=O)Nc2ccc(F)cc2)cc1,0,-,0,0,0,10
CNC[C@H]1Oc2ccc(NC(=O)Nc3ccc(C(F)(F)F)cc3)cc2CC(=O)N([C@H](C)CO)C[C@@H]1C,-,0,-,-,-,-
CCCNC(=O)C[C@H]1CC[C@@H]2[C@@H](COc3ccc(NC(=O)c4ccccc4)cc3C(=O)N2C)O1,-,0,-,-,-,-
O=C(COc1ccc2ccccc2c1Br)Nc1ccncc1,0,0,0,0,0,13.6
CC(C)CC#Cc1ccc2c(c1)O[C@H](CN(C)C(=O)c1cnccn1)[C@H](C)CN([C@@H](C)CO)S2(=O)=O,-,0,-,-,-,-
COc1cc(/C=N/NC(=O)CCN2CCN(C)CC2)cc2c1OCO2,0,0,0,0,0,11.1
O=C(NC1Cc2ccccc2C1)[C@@H]1[C@@H](CO)[C@@H]2Cn3c(cccc3=O)[C@H]1N2Cc1ccccc1F,-,0,-,-,-,-
CCOc1ccc(CCN2C(=S)N([C@@H](CC(C)C)CN3CCCC3CN3C(=S)NC[C@@H]3Cc3ccc(O)cc3)C[C@@H]2CC(C)C)cc1 (stereo partly specified),-,0,-,-,-,12
COc1cccc(-c2cc(=O)c3cc(NC(=O)c4ccccc4)ccc3[nH]2)c1,0,0,0,0,0,26
Cc1ccc2nc(SCC(=O)Nc3ccc(C(N)=O)cc3)[nH]c2c1,0,43,0,0,0,0
COCCOC(=O)N1C(=O)[C@@]2(c3cc(C#CCNC(N)=O)ccc31)[C@H](c1ccccc1OCCO)N1[C@H](c3ccccc3)[C@H](c3ccccc3)OC(=O)[C@H]1[C@@H]2C(N)=O,-,0,-,-,-,-
Cc1ccc(NC(=O)Nc2cccc([N+](=O)[O-])c2)nc1,0,43,0,0,0,0
Cc1cc(O)c(-c2cc(C(=O)NCCc3ccc(S(N)(=O)=O)cc3)[nH]n2)cc1C,0,0,0,0,0,22
Cc1cc(C)c(C)c(S(=O)(=O)NC(C(=O)O)C(C)C)c1C (stereo unspecified),0,43,0,0,0,0
Cc1ccc(-c2nn(-c3ccccc3)cc2/C=C/C(=O)O)o1,0,0,0,0,0,0
Nc1ccc(C23CC4CC(CC(O)(C4)C2)C3)cc1,0,-,0,0,0,16.8
SMILES,EBNA-1 inh,FGF22 binding,ZTA DNA inh,DNA FID counter,HCV NS3 hel inh,GRIN3A LBD mod
COc1ccc(S(=O)(=O)Nc2ccc3c(c2)C(=O)N([C@@H](C)CO)C[C@H](C)[C@@H](CN(C)C)OCCCC[C@H](C)O3)cc1,-,0,-,-,-,-
O=C(NCc1ccco1)Nc1cccc([N+](=O)[O-])c1,-,0,-,0,0,19
O=C(C[C@H]1CC[C@H]2[C@@H](COC[C@@H](O)CN2S(=O)(=O)c2ccc(Cl)cc2)O1)NCCN1CCCC1,-,0,-,-,-,-
O=C(NCCN1CCN(c2ccccc2)CC1)c1ccc2c(c1)[nH]c(=S)n1c3ccccc3nc21,0,43,0,0,0,0
C[C@@H]1CCCCO[C@@H](CN(C)C(=O)c2ccccc2)[C@H](C)CN([C@@H](C)CO)C(=O)c2cc(NC(=O)Nc3cccc4ccccc34)ccc2O1,-,0,-,-,-,-
CCn1c(C)cc(/C=C2/SC(=S)N(CC(=O)O)C2=O)c1C,0,0,0,0,0,0
N#Cc1cccc(-c2ccc3c(c2)[C@H]2[C@H](CCN2S(=O)(=O)c2ccccc2F)[C@@H](CO)N3)c1,-,0,-,-,-,-
O=C(Nc1ccc(Nc2ccccc2)cc1)c1cccc(F)c1,0,0,0,0,0,29
O=C(N/N=C/c1ccc(O)c(Br)c1)c1cc2c(ccc3ccccc32)o1,-,0,-,0,0,35
Nc1nc(SCC(=O)Nc2ccc(C(F)(F)F)cc2)[nH]c(=O)c1NC(=O)c1ccc(F)c(F)c1,0,0,0,0,0,28
COc1ccc(-c2oc3c4c(cc(OC)c3c(=O)c2CC=C(C)C)OC(C)(C)C=C4)c(OC)c1,0,-,0,-,-,-
O=C(Nc1ccccc1Sc1ccccc1)c1ccc(F)cc1,0,-,0,0,0,19
Cc1ccccc1NC(=O)c1cc([N+](=O)[O-])ccc1NCCN1C(=O)CCC1=O,0,43,0,0,0,0
Cc1[nH]c2ccccc2c1/C=N/Nc1ccc([N+](=O)[O-])cc1,0,0,0,0,0,25.4
Cc1ccccc1-c1ccc([C@H]2[C@@H](CO)N3CCCCN(S(C)(=O)=O)C[C@H]23)cc1,-,0,-,-,-,-
COc1ccc(N2C(=O)CC(Sc3n[nH]c(-c4cccc(C)c4)n3)C2=O)cc1 (stereo unspecified),0,0,0,0,0,0
COC(=O)[C@]1(Cc2ccccc2)N[C@H](CN(C)C(=O)NC(C)C)[C@@H]2C(=O)N(C)C(=O)[C@@H]21,-,44,-,-,-,0
C[C@H](CO)N1C[C@H](C)[C@H](CN(C)CC2CCCC2)Oc2ncc(-c3cccc(F)c3)cc2C1=O,-,0,-,-,-,-
COc1ccc(N(C)S(=O)(=O)c2cccc(C(=O)Nc3ccc(OC)nc3)c2)cc1,0,0,0,0,0,-
C[C@@H]1CN([C@H](C)CO)C(=O)c2cc(C#C[C@@H](C)O)cnc2O[C@H]1CN(C)C(=O)Cc1ccncc1,-,0,-,-,-,-
C[C@@H]1CCCCO[C@H](CN(C)Cc2ccc(Cl)c(Cl)c2)[C@@H](C)CN([C@H](C)CO)C(=O)c2cc(NC(=O)Nc3cccc4ccccc34)ccc2O1,-,0,-,-,-,-
CS(=O)(=O)c1ccc2nc(NC(=O)Nc3cccc(Cl)c3)sc2c1,0,0,0,0,0,22
CCn1c(SCC(N)=O)nnc1-c1ccc2c(c1)OCO2,0,0,0,0,0,0
